# Test results: ChEMBL document CHEMBL3808369, “Identification of Cyproheptadine as an Inhibitor of SET Domain Containing Lysine Methyltransferase 7/9 (Set7/9) That Regulates Estrogen-Dependent Transcription” (J Med Chem, 2016)
# The source made the active and inactive calls. No cut-off for these calls is given here.
# Assays:
# [1] = molecular target: T1, Histone-lysine N-methyltransferase SETD7 (Homo sapiens) (UniProt Q8WTS6); assay: Inhibition of Set7/9 in human MCF7 cells assessed as suppression of beta-estradiol-induced ERE promoter activation at 3 to 10 uM preincubated for 18 hrs followed by beta-estradiol addition measured after 24 hrs by luciferase reporter gene assay; format: cell-based
# T1 sequence (whole entry): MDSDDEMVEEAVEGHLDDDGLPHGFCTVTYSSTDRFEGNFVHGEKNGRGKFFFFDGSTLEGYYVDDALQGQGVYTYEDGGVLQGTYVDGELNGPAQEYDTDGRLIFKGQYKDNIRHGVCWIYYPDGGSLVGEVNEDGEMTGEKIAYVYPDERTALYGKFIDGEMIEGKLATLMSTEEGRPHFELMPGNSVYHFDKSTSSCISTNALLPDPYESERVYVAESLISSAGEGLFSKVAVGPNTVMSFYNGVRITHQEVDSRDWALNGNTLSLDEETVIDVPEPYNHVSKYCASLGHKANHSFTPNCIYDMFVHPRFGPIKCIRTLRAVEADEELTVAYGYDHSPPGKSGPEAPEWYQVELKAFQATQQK
# Outline: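 MCF7 cells were switched to estrogen-free medium (phenol red-free RPMI, 10% charcoal-stripped FBS) for 3 days, then transfected with pGL4-3×ERE-TA2 and hRuc-TK. After 6 h, compound was added. After 18 h more, cells received ± 10 nM β-estradiol for 24 h. Dual-luciferase readout: firefly normalized to Renilla, given as fold over unstimulated cells. Four independent assays, SD.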
# [2] = molecular target: T1, Histone-lysine N-methyltransferase SETD7 (Homo sapiens); assay: Inhibition of Set7/9 in human MCF7 cells assessed as suppression of beta-estradiol-induced pS2 mRNA expression at 3 to 10 uM preincubated for 18 hrs followed by beta-estradiol addition measured after 24 hrs by RT-PCR analysis; format: cell-based; conditions: in the assay text read “preincubated for 24 hrs” for “preincubated for 18 hrs”
# Outline: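 MCF7 cells in estrogen-free medium were treated with compound for 24 h, then with 10 nM β-estradiol plus compound for a further 24 h. pS2 and GAPDH mRNA levels were measured by semiquantitative RT-PCR.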
# [3] = molecular target: T1, Histone-lysine N-methyltransferase SETD7 (Homo sapiens); assay: Inhibition of Set7/9 (unknown origin) expressed in Escherichia coli BL21 (DE3) by fluorogenic assay
# MCF7 = assay: Effect on ERalpha expression in human MCF7 cells at 10 to 100 uM after 48 hrs by immunoblotting analysis; format: functional, cell-based
# Outline: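 MCF7 cells were treated with various concentrations for 48 h. Lysates were made in RIPA buffer with protease inhibitors, separated by SDS-PAGE, transferred to PVDF and immunoblotted for ERα with a rabbit polyclonal antibody. Detection was by chemiluminescence.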
# [4] = molecular target: T2, Histone-lysine N-methyltransferase SETD7 (Homo sapiens, UniProt Q8WTS6); assay: Inhibition of recombinant Set7/9 (unknown origin) expressed in Escherichia coli BL21 (DE3) using biotinylated histone H3-derived peptide/SAM as substrate by alphaLISA
# T2 sequence (Q8WTS6 whole entry): T1 sequence (whole entry)
Compound,inhibition [1],inhibition [2],inhibition [3],Activity (MCF7),IC50 [4] [µM]
CC/C(=C(\c1ccccc1)c1ccc(OCCN(C)C)cc1)c1ccccc1,Active,Active,–,–,–
Cc1ccc(/C(=C\CN2CCCC2)c2ccccn2)cc1,–,–,inactive,inactive,–
O=C(c1ccc(F)cc1)C1CCN(CCn2c(=O)[nH]c3ccccc3c2=O)CC1,–,–,inactive,inactive,–
CC(=O)N1CCC(=C2c3ccccc3C=Cc3ccccc32)CC1,–,–,–,–,> 100
